The text below walks through data of ChEMBL document CHEMBL1152641, “Effect of potential amine prodrugs of selective neuronal nitric oxide synthase inhibitors on blood-brain barrier penetration” (Bioorg Med Chem, 2009).

A short description of data set [1]: Ratio of drug level from brain to blood in mouse at 10 umol/kg, ip. The format is ADME, tissue-based.
Data set [2] deals with Mus musculus. Briefly: Plasma concentration in mouse at 10 umol/kg, ip. Format: ADME, organism-based. The note with it: in vivo. A digest of the protocol:
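Mice were given an i.p. injection of a 1 mM PBS solution (100 μL per 10 g) and sampled at 10 min. Heparinized blood was centrifuged and the plasma flash-frozen at −20 °C. Plasma plus internal standard was diluted in 2% acetic acid, cleaned by mixed-mode cation-exchange SPE, and quantified by positive-ESI LC-MS/MS (MRM) against triplicate standard curves; values as SEM.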

The subject of data set [3] is Brain. Briefly: Drug level in mouse brain at […], ip. Format: ADME, organism-based. To be noted: in vivo, read-out: Drug uptake. The method in brief:
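Mice were dosed i.p. with compound diluted in PBS to 1 mM, at 100 μL per 10 g, and sampled 10 min later. Brains were PBS-perfused through the left ventricle, removed, flash-frozen, homogenized in 2% formic acid water/acetonitrile (2:1) with internal standard, then cleaned by cation-exchange SPE. Quantified by positive-ESI LC-MS/MS against triplicate standard curves; μg/g converted to μM assuming density 1 g/mL; SEM.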

Data set [4] has as its system Plasma. Briefly: Metabolic stability in mouse plasma after 40 mins by HPLC in presence of NADPH.
Data set [5] in a line: Metabolic stability in rat liver microsomes assessed compound remaining after 40 mins by HPLC in presence of NADPH. Format: ADME, Microsome. To be noted: read-out: Stability. A digest of the protocol: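 Compound (10 μL of 300 μM stock) in PBS with NADPH regeneration solutions A/B was equilibrated at 37 °C. Rat liver microsomes were added and samples incubated for 0, 10, 20 or 40 min. Reactions were quenched with acetonitrile, chilled to 0 °C, centrifuged, dried and reconstituted in 2% formic acid. HPLC peak areas were normalized to t = 0; minaprine served as activity control.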
On the technique in general: Liver microsomes are vesicles of endoplasmic reticulum, rich in cytochrome P450 enzymes.

In data set [6] the test system is Brain. The experiment in a line: Metabolic stability in mouse brain homogenate assessed degradation by HPLC in presence of NADPH. Format: ADME, tissue-based. A digest of the protocol: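 Three fresh mouse brains were each homogenized in PBS (pH 7.4) with NADPH regeneration buffers A and B, then pooled. Compound was added from a 200 μM stock and incubated at 37 °C for 0, 10, 20 and 40 min. Samples were heat-stopped at 95 °C for 1 min. HPLC UV read-out was at 310 or 260 nm depending on the compound. Peak-area ratio to internal standard was normalized to t = 0.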

Data set [7] concerns Mus musculus. Briefly: Toxicity in mouse at 3.7 mg/kg, ip. The format is organism-based. Set-up: dose 3.7 mg/kg, route intraperitoneal. The note with it: in vivo.
For data set [8], the system named is Plasma. The experiment in a line: Metabolic stability in mouse plasma assessed as half life in presence of NADPH. Format: ADME, cell-free. The method in brief:
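Fresh heparinized mouse plasma was supplemented with NADPH regenerating system (solutions A and B), and compound was added from a 200 μM stock. Incubation was at 37 °C, with samples taken at 0, 10, 20 and 40 min. Samples were quenched with acetonitrile plus internal standard, centrifuged, dried and run on HPLC. Compound/internal-standard ratio was normalized to the t = 0 ratio.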

A further data set concerns Liver microsomes. Briefly: Metabolic stability in rat liver microsomes assessed degradation by HPLC in presence of NADPH. Format: ADME, Microsome. A digest of the protocol:
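Rat liver microsomes were added to PBS containing NADPH regeneration buffers A and B and compound (from a 300 μM stock), pre-equilibrated at 37 °C. Incubation was at 37 °C for 0, 10, 20 and 40 min. Samples were quenched with acetonitrile, chilled, centrifuged, dried and reconstituted in 2% formic acid for HPLC. Peak area was normalized to t = 0. Minaprine was run in parallel as a P450 activity control.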

In the case of `Cc1cc(N)nc(C[C@@H]2CNC[C@@H]2NCCNCCc2cccc(F)c2)c1`, the Kp (commonly the ratio of the level in a tissue or fluid to that in plasma or blood) in [1] was 0.024. Moreover, the concentration came out at 1600 nM in the data set on Mus musculus [2] and 39 nM in the data set with Brain [3].
As for `CC(OC(=O)N[C@@H](CCCNC(=N)N[N+](=O)[O-])CNc1ccccc1)OC(=O)C(C)(C)C` (stereo partly specified), the Stability result in the data set with Plasma [4] is “Unstable”.
Turning to `COC(=O)N(CCO[C@H]1CNC[C@H]1Cc1cc(C)cc(N)n1)CCc1cccc(F)c1` (racemic), the remaining at 40 min in [5] was > 80%. Besides, the Kp in data set [1] worked out at 0.015. For the same compound, the figures for the concentration in the data set on Mus musculus [2] and in the data set with Brain [3] were 1210 nM and 18 nM, respectively.
Regarding `Cc1cc(N)nc(C[C@@H]2CNC[C@@H]2OCCN(CCc2cccc(F)c2)C(=O)OCc2ccccc2)c1` (racemic), the remaining at 40 min in data set [5] was > 60%. In addition, in data set [1], the Kp amounted to 0.018. Also, the concentration turned out to be 490 nM in the data set with Mus musculus [2] and 9 nM in the data set with Brain [3].
Take `CC(=O)N(CCO[C@H]1CNC[C@H]1Cc1cc(C)cc(N)n1)CCc1cccc(F)c1` (racemic): in [5], the remaining at 40 min was > 80%. The Kp in data set [1] came to 0.008. The concentration stood at 4600 nM in the data set on Mus musculus [2] and 39 nM in the data set on Brain [3].
In the case of `Cc1cc(N)nc(C[C@@H]2CNC[C@@H]2OCCN=[N+]=[N-])c1` (racemic), the Stability result with Plasma [4] and in the data set on Brain [6] was “Stable” in each case.
As to `Cc1cc(N)nc(C[C@@H]2CNC[C@@H]2OCCNCCc2cccc(F)c2)c1` (racemic), the Activity result with Mus musculus [7] is listed as “Non-toxic”. Moreover, the concentration ratio (Kp) in data set [1] came to 0.046. Further, the concentration in the data set with Mus musculus [2] was 1600 nM; in the data set on Brain [3], 73 nM.
Consider `CC(OC(=O)N[C@@H](CCCNC(=N)N[N+](=O)[O-])CNc1ccccc1)OC(=O)C(C)(C)C` (single isomer, unassigned; diastereomer 1), for which, in the data set with Plasma [8], the t1/2 came out at 10 min.
With `CC(OC(=O)N[C@@H](CCCNC(=N)N[N+](=O)[O-])CNc1ccccc1)OC(=O)C(C)(C)C` (single isomer, unassigned; diastereomer 2), the Stability result in the data set on Liver microsomes and with Brain [6] was “Unstable” in each case. In addition, the t1/2 in the data set on Plasma [8] is reported as 30 min.
